Laboratory results published in ChEMBL document CHEMBL1122519, “Bispyridinamines: a new class of topical antimicrobial agents as inhibitors of dental plaque” (1984).

What was measured:
Actinomyces viscosus [1] = test: Compound is evaluated for minimal bactericidal concentration against plaque formation for Actinomyces viscosus; format: functional, organism-based
Summary of the method: (§1)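 Preformed in vitro plaques of S. mutans NCTC 10449 or A. viscosus M-100 were grown on ceramic hydroxylapatite under anaerobic conditions at 37 °C in sucrose-supplemented medium. Plaques were immersed for 30 min at 37 °C in compound at 0.3–20 mM, rinsed, and moved to broth containing bromocresol purple. Kill was judged by no acid production, no turbidity increase and no growth on plating at 48 h. Plaques were run in quadruplicate.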

Actinomyces naeslundii = test: Compound is evaluated for plaque-bactericidal index (PBI) against Actinomyces naeslundii 631; format: functional
Actinomyces viscosus [2] = test: Compound is evaluated for plaque-bactericidal index (PBI) against Actinomyces viscosus M-100; format: functional
Escherichia coli [3] = test: Antimicrobial minimum inhibitory concentration against Escherichia coli AB1932-1; format: functional
Summary of the method: (§2)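 Serial twofold tube dilution in tryptose phosphate broth. Each compound was prepared as a 1000 μg/mL aqueous stock and diluted in double-strength broth, then 2×10^5 cells were added. Tubes were incubated aerobically at 37 °C for 24 h. The MIC was taken as the lowest concentration with no visible growth.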

Escherichia coli [4] = test: Minimum inhibitory concentration against Escherichia coli (Vogel); format: functional; summary of the method: as §2
Escherichia coli [5] = test: Antimicrobial minimum inhibitory concentration against Escherichia coli 100/B22; format: functional; summary of the method: as §2
Klebsiella pneumoniae = test: Minimum inhibitory concentration against Klebsiella pneumonia 39645; format: functional; summary of the method: as §2
Proteus mirabilis = test: Minimum antimicrobial inhibitory concentration against Proteus mirabilis MGH-1; format: functional; summary of the method: as §2
Pseudomonas aeruginosa = test: Minimum antimicrobial inhibitory concentration against Pseudomonas aeruginosa MGH-2; format: functional; summary of the method: as §2
Streptococcus mutans [6] = test: Compound is evaluated for the effect of saliva upon the antiplaque activity of the compound at 0% of saliva and at 0.01 percentage of compound; - = No plaque accumulation; format: functional, organism-based
Summary of the method: (§3)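 Hydroxylapatite plate antiplaque assay against S. mutans run for 48 h, with two 1-min exposures to aqueous compound per 24 h. Growth medium contained 0, 5 or 50% pooled human saliva (paraffin-stimulated, centrifuged, filtered, membrane-sterilized). Plaque was stained with FD&C Red No. 3 and graded none, slight or moderate. Staining potential was scored on plates run without inoculum and graded none or slight.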

Streptococcus mutans [7] = test: Compound is evaluated for the effect of saliva upon the antiplaque activity of the compound at 0% of saliva and at 0.025 percentage of compound; - = No plaque accumulation; format: functional, organism-based; summary of the method: as §3
Streptococcus mutans [8] = test: Compound is evaluated for the effect of saliva upon the antiplaque activity of the compound at 0% of saliva and at 0.05 percentage of compound; - = No plaque accumulation; format: functional, organism-based; summary of the method: as §3
Streptococcus mutans [9] = test: Compound is evaluated for the effect of saliva upon the antiplaque activity of the compound at 50% of saliva and at 0.01 percentage of compound; - = No plaque accumulation; format: functional, organism-based; summary of the method: as §3
Streptococcus mutans [10] = test: Compound is evaluated for the effect of saliva upon the antiplaque activity of the compound at 50% of saliva and at 0.025 percentage of compound; - = No plaque accumulation; format: functional, organism-based; summary of the method: as §3
Streptococcus mutans [11] = test: Compound is evaluated for the effect of saliva upon the antiplaque activity of the compound at 50% of saliva and at 0.05 percentage of compound; - = No plaque accumulation; format: functional, organism-based; summary of the method: as §3
Streptococcus mutans [12] = test: Compound is evaluated for the effect of saliva upon the antiplaque activity of the compound at 0% of saliva and at 0.025 percentage of compound; - = No staining; format: functional, organism-based; summary of the method: as §3
Streptococcus mutans [13] = test: Compound is evaluated for the effect of saliva upon the antiplaque activity of the compound at 0% of saliva and at 0.05 percentage of compound; + = Slight staining; format: functional, organism-based; summary of the method: as §3
Streptococcus mutans [14] = test: Compound is evaluated for the effect of saliva upon the antiplaque activity of the compound at 50% of saliva and at 0.01 percentage of compound; - = No staining; format: functional, organism-based; summary of the method: as §3
Streptococcus mutans [15] = test: Compound is evaluated for the effect of saliva upon the antiplaque activity of the compound at 50% of saliva and at 0.025 percentage of compound; - = No staining; format: functional, organism-based; summary of the method: as §3
Streptococcus mutans [16] = test: Compound is evaluated for plaque-bactericidal index (PBI) against Streptococcus mutans 10449; format: functional
Streptococcus mutans [17] = test: Compound is evaluated for the inhibition of plaque-forming enzyme of Streptococcus mutans OMZ-61; format: functional
Summary of the method: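 S. mutans OMZ-61 was grown anaerobically at 37 °C for 24 h in glucose medium. The cell-free filtrate, adjusted to pH 5.5, served as the dextran/levan sucrase source. Reactions contained 3 μmol 14C-sucrose in citrate phosphate buffer pH 5.5 with 4% EtOH and ran 2 h at 37 °C. MeOH-insoluble polysaccharide was counted by scintillation. Compounds were tested at 50, 160 and 500 μg base/mL, with lower levels if needed, and I50 was read graphically.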

Staphylococcus aureus = test: Minimum antimicrobial inhibitory concentration against Staphylococcus aureus; format: functional; summary of the method: as §2
Streptococcus mutans [18] = test: Compound is evaluated for the effect of saliva upon the antiplaque activity of the compound at 50% of saliva and at 0.05 percentage of compound; + = Slight staining; format: functional, organism-based; summary of the method: as §3
Streptococcus mutans [19] = test: Compound is evaluated for the effect of saliva upon the staining potential of the compound at 0% of saliva and at 0.01 percentage of compound; - = No staining; format: functional, organism-based; summary of the method: as §3
Streptococcus mutans [20] = test: Compound is evaluated for minimal bactericidal concentration against plaque formation for Streptococcus mutans; format: functional, organism-based; summary of the method: as §1
Streptococcus mutans [21] = test: Minimum plaque inhibitory concentration using a standard test organism, Streptococcus mutans OMZ-61; format: functional, organism-based
Summary of the method: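 Ceramic hydroxylapatite plates were soaked twice for 1 min each in compound at […] (aqueous), air-dried and rinsed, then hung in sucrose beef-extract medium (pH 7.0) inoculated with late-log S. mutans OMZ-61. Incubation was anaerobic at 37 °C for 24 h, and treatment plus reinoculation were repeated for a second 24 h. Plaque was stained with 1% FD&C Red No. 3 and scored visually. The value is the lowest concentration giving no plaque while medium growth matched control.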

[22] = Compound is evaluated for stain index; format: functional
Summary of the method: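 Ratio of the minimum concentration staining a plaque-free ceramic hydroxylapatite plate to the minimum plaque-inhibiting concentration, both run under the same conditions. Plates got two 1-min soaks (0.1–0.001%), each followed by air-drying, then a water rinse. They were then held 24 h anaerobically at 37 °C in sucrose beef-extract medium, with or without S. mutans OMZ-61, repeated once. Staining was 1-min 1% FD&C Red No. 3, scored visually.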

Streptococcus mutans [23] = test: Compound is evaluated for the growth inhibition of Streptococcus mutans OMZ-61; format: functional
Streptococcus mitis = test: Compound is evaluated for plaque-bactericidal index (PBI) against Streptococcus mitis 90557
Streptococcus sanguinis = test: Compound is evaluated for plaque-bactericidal index (PBI) against Streptococcus sanguis 10558

## CCCCCCCCN=c1ccn(CCCCCCCCCCn2ccc(=NCCCCCCCC)cc2)cc1.Cl.Cl [OCTENIDINE HYDROCHLORIDE]
Actinomyces viscosus [1]
  Concentration: 1.6 mM
Actinomyces naeslundii
  PBI: 19.2
Actinomyces viscosus [2]
  PBI: 19.2
Escherichia coli [3]
  MIC: 1 µg/mL
Escherichia coli [4]
  MIC: 1 µg/mL
Escherichia coli [5]
  MIC: 1 µg/mL
Klebsiella pneumoniae
  MIC: 2 µg/mL
Proteus mirabilis
  MIC: 2 µg/mL
Pseudomonas aeruginosa
  MIC: 3.9 µg/mL
Streptococcus mutans [6]
  Plaque accum: No plaque accumulation
Streptococcus mutans [7]
  Plaque accum: No plaque accumulation
Streptococcus mutans [8]
  Plaque accum: No plaque accumulation
Streptococcus mutans [9]
  Plaque accum: No plaque accumulation
Streptococcus mutans [10]
  Plaque accum: No plaque accumulation
Streptococcus mutans [11]
  Plaque accum: No plaque accumulation
Streptococcus mutans [12]
  Staining potential: No staining
Streptococcus mutans [13]
  Staining potential: No staining
Streptococcus mutans [14]
  Staining potential: No staining
Streptococcus mutans [15]
  Staining potential: No staining
Streptococcus mutans [16]
  PBI: 25.6
Streptococcus mutans [17]
  I50: 31 (ug of base) ml-1
Staphylococcus aureus
  MIC: 1 µg/mL
Streptococcus mutans [18]
  Staining potential: No staining
Streptococcus mutans [19]
  Staining potential: No staining
Streptococcus mutans [20]
  Concentration: 3.2 mM
Streptococcus mutans [21]
  Concentration: 0.005%
[22]
  Stain index: 10
Streptococcus mutans [23]
  MIC: 1 (ug of base) ml-1
Streptococcus mitis
  PBI: 32
Streptococcus sanguinis
  PBI: 32
